26 compounds from ChEMBL document CHEMBL2176990, “Synthesis and biological evaluation of 5-benzylidenepyrimidine-2,4,6(1H,3H,5H)-trione derivatives for the treatment of obesity-related nonalcoholic fatty liver disease” (J Med Chem, 2012) can be followed below.

Series [1] deals with 3T3-L1. As to the kind of experiment: Down-regulation of […] expression in mouse 3T3L1 cells at 10 uM after 24 hrs by ELISA. In kind it is functional. A digest of the protocol: (§1)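 3T3-L1 preadipocytes grown to 2 days post-confluence. Differentiated with 0.5 mM IBMX, 0.25 μM dexamethasone and 1 μg/mL insulin for 2 days, then insulin alone for 2 days, then 10% FBS DMEM. On day 12, treated 24 h; secreted adiponectin and leptin measured by ELISA. Three independent experiments.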
Background: An ELISA detects its analyte on a solid surface through an enzyme-linked reagent.

Series [2] has as its system 3T3-L1. In words: Up-regulation of adiponectin expression in mouse 3T3L1 cells at 10 uM after 24 hrs by ELISA. The format is functional. A digest of the protocol: as §1
The subject of series [3] is HepG2. In words: Reduction of glucose consumption in insulin-resistant human HepG2 cells at 10 uM after 24 hrs by glucose oxidase method in presence of 22.2 mM of glucose. The format is functional, cell-based. A digest of the protocol:
(§2)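 HepG2 cells in DMEM (22.2 mM glucose) with 10% FBS, exposed to 0.1 μM insulin from plating for 2 days. At confluence, given fresh 22.2 mM glucose DMEM with test agents for 24 h. Medium glucose measured by glucose oxidase. Consumption = blank minus remaining glucose, normalized to MTT. Three independent experiments.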

In series [4] the test system is HepG2. In words: Reduction of glucose consumption in insulin-resistant human HepG2 cells at 10 uM after 24 hrs by glucose oxidase method in presence of 0.1 uM of insulin. The format is functional, cell-based. A digest of the protocol: as §2
The subject of series [5] is HepG2. As to the kind of experiment: Reduction of glucose consumption in insulin-resistant human HepG2 cells at 10 uM after 24 hrs by glucose oxidase method. The format is functional, cell-based. A digest of the protocol: as §2
A further series deals with Rattus norvegicus. In words: Toxicity in Wistar rat high fat diet-induced NAFLD model assessed as effect on food intake at 150 mg/kg, po qd for 4 weeks. The format is organism-based. More on the design: dose 150 mg/kg, route oral. The following applies: in vivo, 672 h. A digest of the protocol: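 Male Wistar rats (160−180 g) fed high-fat diet (50.55% calories from fat), n = 10 per group. Dosed orally at 150 mg/kg/day for 4 weeks. Body, liver and fat weights and food intake recorded. Serum lipids, AST, ALT and glucose measured on a biochemistry analyzer. Fasting insulin measured by kit; adiponectin and leptin by ELISA. Mean ± SD; percent change vs HFD group.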

The source made the active and inactive calls. The rule behind the calls is not given here.

Take `O=C1NC(=O)C(=Cc2ccc(OC3CCN(C(=O)c4ccncc4)CC3)cc2)C(=O)N1`: the outcome with 3T3-L1 [1] was inactive. Moreover, the result in the series on 3T3-L1 [2], in the series on HepG2 [3] and in the series with HepG2 [4] was Active.

Regarding `O=C1NC(=O)C(=Cc2ccc(OC3CCN(c4ncccc4C(F)(F)F)CC3)c(F)c2)C(=O)N1`, the result with HepG2 [5] and with HepG2 [4] was inactive.

On to `CS(=O)(=O)N(Cc1ccc(C=C2C(=O)NC(=O)NC2=O)cc1)C1CCN(C(=O)c2cccc(OC(F)(F)C(F)F)c2)CC1`, for which the result in the series with HepG2 [5] and in the series on HepG2 [4] was inactive.

Turning to `O=C1NC(=O)C(=Cc2ccc(OC3CCN(c4ncccc4C(F)(F)F)CC3)cc2)C(=O)N1`, the result in the series on 3T3-L1 [1] was inactive. In addition, the result in the series on 3T3-L1 [2], with HepG2 [3] and with HepG2 [4] was Active.

`O=C1NC(=O)C(=Cc2ccc(OC3CCN(c4ccc(C(F)(F)F)cn4)CC3)cc2)C(=O)N1`: the result in the series with HepG2 [5] and in the series on HepG2 [4] was inactive.

As to `CS(=O)(=O)N(Cc1ccc(C=C2C(=O)NC(=O)NC2=O)cc1)C1CCN(c2ccc([N+](=O)[O-])cn2)CC1`, the result with HepG2 [5] and in the series on HepG2 [4] was inactive.

For the compound `O=C1NC(=O)C(=Cc2ccc(C(=O)N3CCC(Nc4cc([N+](=O)[O-])ccn4)CC3)cc2)C(=O)N1`, the outcome in the series on HepG2 [5] and with HepG2 [4] was inactive.

On to `O=C1NC(=O)C(=Cc2ccc(OC3CCN(C(=O)c4ccc(Cl)cn4)CC3)cc2)C(=O)N1`, for which the result in the series with HepG2 [5] and in the series with HepG2 [4] was inactive.

Regarding `O=C1NC(=O)C(=Cc2ccc(CNC3CCN(c4ccc([N+](=O)[O-])cn4)CC3)cc2)C(=O)N1`, the result in the series on HepG2 [5] and in the series on HepG2 [4] was inactive.

`O=C1NC(=O)C(=Cc2ccc(OC3CCN(C(=O)c4cccc(C(F)(F)F)c4)CC3)cc2)C(=O)N1`: the result with 3T3-L1 [1] was inactive. Besides, the outcome with 3T3-L1 [2], in the series with HepG2 [3] and in the series on HepG2 [4] was Active.

As to `O=C1NC(=O)C(=Cc2ccc(OC3CCN(C(=O)c4ccc(OC(F)F)cc4)CC3)cc2)C(=O)N1`, the outcome in the series with HepG2 [5] and in the series on HepG2 [4] was inactive.

On to `COc1cc(OC2CCN(c3ncccc3C#N)CC2)cc(OC)c1C=C1C(=O)NC(=S)NC1=O`, for which the result in the series on HepG2 [5] and in the series on HepG2 [4] was inactive.

For the compound `N#Cc1cccnc1N1CCC(Oc2ccc(C=C3C(=O)NC(=O)NC3=O)cc2)CC1`, the result in the series with HepG2 [5] and with HepG2 [4] was inactive.

On to `O=C1NC(=O)C(=Cc2ccc(C(=O)NC3CCN(c4ccc([N+](=O)[O-])cn4)CC3)cc2)C(=O)N1`, for which the result in the series with HepG2 [3] and in the series with HepG2 [4] was Active.

With `O=C1NC(=O)C(=Cc2ccc(OC3CCN(C(=O)c4ccccn4)CC3)cc2)C(=O)N1`, the outcome with HepG2 [5] and in the series with HepG2 [4] was inactive.

For `O=C1NC(=O)C(=Cc2ccc(C(=O)NC3CCN(c4cc([N+](=O)[O-])ccn4)CC3)cc2)C(=O)N1`, the outcome in the series with HepG2 [5] and in the series with HepG2 [4] was inactive.

Regarding `O=C1NC(=O)C(=Cc2ccc(OC3CCN(C(=O)c4cccc(Cl)n4)CC3)cc2)C(=O)N1`, the result with HepG2 [5] and with HepG2 [4] was inactive.

`CN(CCOc1ccc(CC2SC(=O)NC2=O)cc1)c1ccccn1` (centres undefined) [ROSIGLITAZONE]: the Activity in the series on 3T3-L1 [1] was 118.8 pg/mL; with 3T3-L1 [2], 236 pg/mL. Also, the result with HepG2 [3] and in the series with HepG2 [4] was Active.

Turning to `O=C1NC(=O)C(=Cc2ccc(OC3CCN(C(=O)c4ccc(OC(F)F)cc4)CC3)c(F)c2)C(=O)N1`, the result in the series on HepG2 [3] and in the series on HepG2 [4] was Active.

Take `O=C1NC(=O)C(=Cc2ccc(OC3CCN(C(=O)c4cccnc4)CC3)cc2)C(=O)N1`: the result in the series with HepG2 [5] and in the series with HepG2 [4] was inactive.

`O=C1NC(=O)C(=Cc2ccc(OC3CCN(C(=O)c4cccc5c4OC(F)(F)O5)CC3)c(F)c2)C(=O)N1`: the result in the series on HepG2 [5] and in the series with HepG2 [4] was inactive.

Regarding `N#Cc1cccnc1N1CCC(NC(=O)c2ccc(C=C3C(=O)NC(=O)NC3=O)cc2)CC1`, the result in the series on HepG2 [5] and in the series on HepG2 [4] was inactive.

`O=C1NC(=O)C(=Cc2ccc(C(=O)N3CCC(Nc4ccc([N+](=O)[O-])cn4)CC3)cc2)C(=O)N1`: the result with HepG2 [5] and with HepG2 [4] was inactive.

With `COC(=O)c1sccc1S(=O)(=O)N1CCC(Oc2ccc(C=C3C(=O)NC(=O)NC3=O)cc2F)CC1`, the result in the series on HepG2 [5] and in the series with HepG2 [4] was inactive.

Regarding `O=C1NC(=O)C(=Cc2ccc(OC3CCN(c4ccc([N+](=O)[O-])cn4)CC3)cc2)C(=O)N1`, the result with HepG2 [5] and with HepG2 [4] was inactive.

Consider `CN(C)C(=N)N=C(N)N` [METFORMIN], for which the Activity entry in the series with Rattus norvegicus is on record as “Non-toxic”.
